An excerpt weighted towards active compounds, which were near 5.8% of everything screened.
T cruzi growth = inhibitors of T. cruzi proliferation. inhibition, % at 8.34 µM. actives 5.9% (n = 77,000). T. cruzi beta-gal in NIH3T3, GalScreen luminescence, 90 h;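 active means mean inhibition above about 93%, with at least 55% of replicates each passing it, limit read from the data, passing the limit was not always enough; inconclusive means only one of those two conditions holds; inactive means neither condition holds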
Pf Dd2 growth = P. falciparum Dd2 growth inhibition. actives 2.3% (n = 94,000). AID 1159554. SYBR Green, 72 h; active compounds read low. activity change, % at 10 µM; in the data active means activity change below about -80%; inconclusive means no clear call, values can overlap the other calls
IDH1 mut inh = IDH1 R132H (human) inhibition | actives 0.18% (n = 70,000) | AID 624101 | IDH1 R132H reductase, diaphorase/resazurin fluorescence, 60 min | inhibition, % at 10 µM; in the data active means inhibition above about 34%; inconclusive means no clear call, values can overlap the other calls; inactive means below about 11%;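 further: 0% = DMSO and 100% = no enzyme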
GASC1 inh = blocks human GASC-1 (KDM4C) demethylase activity; GST-KDM4C 2-372, H3K9me3 peptide, LANCE TR-FRET; AID 720574; actives 0.15% (n = 96,000); Q9H3R0; inhibition, % at 12.5 µM;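 active means mean replicate inhibition above about 25%, with at least 55% of replicates also reaching it, limit read from the data, passing the limit was not always enough; inconclusive means only one of those two conditions met; inactive means neither condition met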
Target sequence (Q9H3R0 2-372 limits assumed): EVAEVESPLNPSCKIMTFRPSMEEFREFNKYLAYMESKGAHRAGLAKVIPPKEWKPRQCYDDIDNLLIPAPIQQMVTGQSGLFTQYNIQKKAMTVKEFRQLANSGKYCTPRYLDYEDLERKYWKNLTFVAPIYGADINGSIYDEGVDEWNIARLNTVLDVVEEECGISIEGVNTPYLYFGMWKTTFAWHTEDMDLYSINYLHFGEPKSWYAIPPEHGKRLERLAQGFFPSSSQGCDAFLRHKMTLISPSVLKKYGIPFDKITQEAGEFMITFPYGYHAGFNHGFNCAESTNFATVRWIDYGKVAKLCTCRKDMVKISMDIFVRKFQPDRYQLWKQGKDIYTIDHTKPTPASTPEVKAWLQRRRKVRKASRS
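Material: GST-tagged GASC-1 (JMJD2C) catalytic fragment, aa 2-372 / Quantity: enzyme final amount 10 nM / Medium: HEPES buffer, pH 7.5, plus ascorbate / Doses: one test concentration per compound / Incubation: 30 min reaction, 60 min detection, RT / Measured by: LANCE TR-FRET / Read-out: inhibition from TR-FRET ratio decrease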
An asterisk follows results filed as active; ? = inconclusive; . = no result given.

SMILES | T cruzi growth | Pf Dd2 growth | IDH1 mut inh | GASC1 inh
Cc1ccc(NC(=O)CSc2nc(C)cc(-c3ccccc3)n2)cc1 | . | . | -1 | .
O=C(Nc1ccc(Cl)cc1)N1C[C@H]2[C@@H](c3ccccc31)[C@H](CO)N2CC1CCCC1 | 31 | -35 | . | -1
C[C@@H]1CN([C@@H](C)CO)S(=O)(=O)c2ccc(-c3ccncc3)cc2O[C@H]1CN(C)Cc1ccc(Oc2ccccc2)cc1 | 54 | -86* | 8 | 4
Cc1cc(C(=O)Nc2cccc3c2O[C@@H](CN(C)Cc2ccc(C(=O)Nc4ccccc4N)cc2)[C@H](C)CN([C@H](C)CO)C3=O)n(C)n1 | 98 | -92* | 0 | 16
CCC(=O)Nc1ccc2nc(SCc3ccccc3C#N)sc2c1 | . | . | 0 | .
C[C@H]1CCCCO[C@H](CN(C)C(=O)Nc2ccc(C(F)(F)F)cc2)[C@@H](C)CN([C@@H](C)CO)C(=O)c2cc(NC(=O)c3ccccc3)ccc2O1 | 86 | -87* | . | -1
N#Cc1ccc(-c2ccc3c(c2)[C@@H]2[C@@H](CCN2C(=O)C2CCC2)[C@@H](CO)N3)cc1 | . | -84* | . | -5
COc1ccc(NC(=O)N(C)C[C@@H]2OCCCC[C@H](C)Oc3ccc(NC(=O)c4ccccc4)cc3C(=O)N([C@@H](C)CO)C[C@@H]2C)cc1 | 48 | -84* | . | 5
O=C(C[C@@H]1CC[C@H]2[C@@H](COC[C@@H](O)CN2C(=O)c2ccccc2F)O1)N1CCOCC1 | 8 | -3 | . | 1
C[C@@H]1CCCCO[C@H](CN(C)S(=O)(=O)c2ccc(F)cc2)[C@@H](C)CN([C@@H](C)CO)C(=O)c2cc(NC(=O)c3ccccc3)ccc2O1 | . | -84* | 0 | 0
COc1ccccc1-c1ccccc1[C@H]1[C@H](C#N)N(C(=O)C2CCC2)[C@H]1CO | . | -85* | . | -1
C[C@@H]1CCCCO[C@@H](CN(C)C(=O)Nc2ccc(F)cc2)[C@H](C)CN([C@H](C)CO)C(=O)c2cc(NC(=O)Nc3ccccc3)ccc2O1 | 112* | -22 | . | 1
Cc1ccc(S(=O)(=O)Nc2ccc3c(c2)C(=O)N([C@@H](C)CO)C[C@@H](C)[C@@H](CN(C)C(=O)Nc2ccc(F)cc2)OCCCC[C@H](C)O3)cc1 | -2 | -72 | 1 | 0
C[C@@H]1CN([C@H](C)CO)S(=O)(=O)c2ccc(-c3ccccc3F)cc2O[C@@H]1CN(C)Cc1cccnc1 | 75 | -5 | 5 | 2
C[C@@H]1CN([C@H](C)CO)C(=O)c2c(c3ccccc3n2C)-c2ccccc2CO[C@@H]1CN(C)Cc1ccc(Cl)c(Cl)c1 | . | -85* | . | -2
C[C@@H]1CN([C@@H](C)CO)S(=O)(=O)c2ccc(C3=CCCCC3)cc2O[C@H]1CN(C)CC1CC1 | 53 | -37 | -1 | 2
CN1C(=O)c2cc(NC(=O)Cc3ccccc3)ccc2OC[C@H]2O[C@@H](CC(=O)NCc3ccc(Cl)cc3)CC[C@H]21 | 38 | -18 | . | -1
C[C@@H]1CCCCO[C@@H](CN(C)CC2CC2)[C@H](C)CN([C@H](C)CO)C(=O)c2cc(NC(=O)Nc3ccc(C(F)(F)F)cc3)ccc2O1 | 53 | -69 | 4 | 0
COc1cccc(C#Cc2ccc([C@H]3[C@@H](CO)N(C(=O)C4CCCCC4)[C@H]3C#N)cc2)c1 | 89 | -95* | 0 | -4
CCC(=O)N1[C@H](CO)[C@@H](c2ccccc2-c2cccc(C)c2)[C@@H]1C#N | . | -86* | . | -1
CN(C)CCCC[C@@H]1NC(=O)[C@H]2C[C@@H](C(=O)NCc3ccc(F)cc3)[C@@H](c3ccc(O)cc3)N2C1=O | . | . | 42* | .
COc1ccc(S(=O)(=O)N(C)C[C@@H]2Oc3ncc(/C=C/c4ccccc4)cc3C(=O)N([C@H](C)CO)C[C@H]2C)cc1 | . | -20 | 0 | -4
C[C@@H]1CN([C@H](C)CO)S(=O)(=O)c2ccc(-c3ccncc3)cc2O[C@@H]1CN(C)Cc1ccncc1 | 95 | -4 | . | 2
OC[C@H]1[C@@H](c2ccc(C#Cc3ccccc3F)cc2)[C@@H]2CN(CC3CCOCC3)CCCCN12 | 85 | -58 | . | 1
Cc1ccc(S(=O)(=O)N(C)C[C@H]2OCCCC[C@H](C)Oc3ccc(NC(=O)NC4CCCCC4)cc3C(=O)N([C@@H](C)CO)C[C@@H]2C)cc1 | 74 | ? | -1 | -1
SMILES | T cruzi growth | Pf Dd2 growth | IDH1 mut inh | GASC1 inh
O=C(Nc1cc(F)ccc1F)N1CC(=O)N2[C@H](CO)[C@@H](c3ccc(C#CC4CCCCC4)cc3)[C@@H]2C1 | . | -82* | . | -4
Cc1noc(C)c1S(=O)(=O)N(C)C[C@@H]1Oc2ccc(NS(C)(=O)=O)cc2CC(=O)N([C@H](C)CO)C[C@H]1C | 8 | -3 | 3 | 0
COCC(=O)N1CC2(C1)CN(Cc1cccc(Cl)c1)[C@@H](CO)c1[nH]c3cc(OC)ccc3c12 | . | -92* | . | 0
N#C[C@H]1[C@H](c2ccc(-c3ccccc3F)cc2)[C@H](CO)N1C(=O)c1ccccn1 | 21 | -34 | . | 4
C[C@@H]1CN([C@H](C)CO)C(=O)c2cc(NC(=O)Nc3cccc4ccccc34)ccc2O[C@@H](C)CCCCO[C@@H]1CN(C)S(=O)(=O)c1cn(C)cn1 | 35 | -88* | . | -7
C[C@@H]1CCCCO[C@H](CN(C)S(=O)(=O)c2ccc(Cl)cc2)[C@@H](C)CN([C@H](C)CO)C(=O)c2cc(NC(=O)CCCCCC(=O)Nc3ccccc3N)ccc2O1 | . | -85* | 0 | -1
C[C@H](CO)N1C[C@H](C)[C@H](CN(C)S(=O)(=O)c2ccc(Cl)cc2)Oc2ccc(NC(=O)CCCCCC(=O)Nc3ccccc3N)cc2CC1=O | 58 | -91* | . | 0
C[C@@H]1CN([C@@H](C)CO)C(=O)c2cccc(NS(=O)(=O)c3ccccc3)c2O[C@H]1CN(C)Cc1ccc(-c2ccccc2)cc1 | 79 | -84* | . | 1
COC(=O)C1C(=O)c2c([nH]c(C(=O)OC(C)C)c2C)CC1C (configuration not stated) | . | . | 0 | .
COc1ccc2c3c([nH]c2c1)[C@@H](CO)N(Cc1cccc(F)c1)CC31CCN(CC2CC2)CC1 | . | -80* | . | 0
N#Cc1ccc(-c2ccc3c(c2)[C@H]2[C@H](CCN2S(=O)(=O)c2cccc(F)c2)[C@H](CO)N3)cc1 | 13 | -9 | . | -2
C[C@@H]1CN([C@@H](C)CO)C(=O)c2cc(NC(=O)Nc3ccc(C(F)(F)F)cc3)ccc2O[C@@H](C)CCCCO[C@@H]1CN(C)CC1CCCCC1 | 100* | -49 | 1 | -5

Compound activity (PubChem BioAssay)
